Values belong to the molecule of their own block, whether it stands above or below them.
What was measured:
[1] = TEM and DLS of nanoparticle formation; type: physicochemical; settings: 250 μM GSH + 0.5 nmol U-1 furin, 12 h, furin buffer
Procedure, shortened: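 25 μM test compound was incubated 12 h in furin buffer with 250 μM GSH and 0.5 nmol U⁻¹ furin. The resulting particles were examined by TEM, and their size distribution was measured by DLS.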

[2] = test system: DNA methyltransferase (DNMT); test: DNMT activity/inhibition assay kit on nuclear extracts of treated cells; type: cell-based, human; settings: HCT116 cells, 500 μM for 3 h, measured 48 h later, n=3
Procedure, shortened: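 5×10⁶ HCT116 cells were incubated 3 h at 37 °C with or without 500 μM test compound, washed three times and cultured in fresh McCoy's 5A. After 48 h, nuclear proteins were extracted with a kit and quantified by Bradford assay. DNMT activity was measured with an activity/inhibition kit using 8 μg nuclear protein per well.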

furin = furin (Homo sapiens, UniProt P09958); test: Furin-controlled condensation in solution followed by HPLC; type: biochemical; settings: 25 μM, 250 μM GSH + 0.5 nmol U-1 furin, 12 h, 37 °C
Procedure, shortened: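 25 μM test compound was incubated with 250 μM GSH at 37 °C, pH 7.4. Reduction alone ran 2 h; with 0.5 nmol U⁻¹ furin added, incubation ran 12 h. Reduced, cleaved and condensed products were followed by HPLC. Conversion to dimer was tracked as a function of time.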

HCT116 cells [3] = test: CEST MRI of incubated cells; type: cell-based, human; settings: 500 μM, 3 h; for CEST signal, fold less compared to Olsa-RVRR: after subtracting values of non-treated cells; for OlsaCEST signal, fold larger compared to free olsalazine: in vitro
HCT116 tumor [4] = test: In vivo CEST MRI of tumor xenograft; set-up: species or system NU/J nude mice; settings: 0.2 mmol/kg i.v.; no significant difference between HCT116 and LoVo tumors
Procedure, shortened: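 Female NU/J nude mice bore s.c. HCT116 (left flank) and LoVo (right flank) xenografts, 1×10⁶ cells each. At 100–200 mm³, mice received i.v. 0.2 mmol/kg test compound or parent drug in PBS with 1% DMSO. Serial CEST MRI over 24 h at 11.7 T used RARE, TR/TE 5,000/3.7 ms, B₁ 3.6 μT, t_sat 4 s, and offsets ±7.4–12.6 ppm. The 0 h MTR_asym was subtracted; n=4 mice.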

[5] = Mouse body weight during treatment; type: in vivo, NU/J nude mice; settings: 0.1 mmol/kg i.v., Q3D×8, n=4 mice
Procedure, shortened: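 Female NU/J nude mice, 6-8 weeks old, carried s.c. xenografts of 1×10⁶ HCT116 (left flank) and 1×10⁶ LoVo (right flank) cells. Repeated i.v. dosing (QD3×8) began after tumor cell injection, with a PBS control group. Body weight was recorded over time and reported as mean±SD, n=4 mice.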

[6] = In vitro CEST MRI of solutions; type: physicochemical; settings: 11.7 T, 37 °C
Procedure, shortened: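 Compound (0.625–10 mM) was dissolved in 10 mM PBS and titrated with 3 M HCl/NaOH to pH 5.0–8.0. Samples in 1 mm capillaries were held at 37 °C at 11.7 T. RARE CEST used TR/TE 6,000/5 ms, B₁ 3.6 μT, and offsets −12 to 12 ppm in 0.3 ppm steps. B₀ was WASSR-corrected. MTR_asym was computed from ±Δω signals over S₀; exchange rate came from QUESP across saturation powers.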

[7] = Ex vivo CEST MRI of organs; type: in vivo, NU/J nude mice; settings: 0.2 mmol/kg i.v.; 2 h p.i. for Olsa-RVRR, 0.5 h p.i. for olsalazine; n=4 mice
Procedure, shortened: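 Female nude mice carried s.c. HCT116 (left flank) and LoVo (right flank) xenografts of 100-200 mm³. They received 0.2 mmol/kg test compound i.v. in PBS with 1% DMSO and were killed at 2 h or 30 min. Major organs were placed in PBS in a sealed well plate for CEST imaging. Signal was computed as MTR_asym, expressed relative to muscle; mean±SD, n=4.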

LoVo tumor = test: Anti-tumor treatment response; type: in vivo, NU/J nude mice; settings: 0.1 mmol/kg i.v., Q3D×8, n=4 mice
Procedure, shortened: (§1)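 At 50–100 mm³, mice were randomised into three groups (n=4). Groups received i.v. 0.1 mmol/kg test compound, parent drug or PBS, all in 1% DMSO, every 3 days (Q3D×8). Caliper volume = (smallest dimension)² × largest × 0.5. Day-33 volumes were expressed relative to PBS.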

HCT116 cells [8] = test: Cell viability, acridine orange/propidium iodide counting; type: cell-based, human; settings: 48 h incubation
HCT116 tumor [9] = test: Anti-tumor treatment response; type: in vivo, NU/J nude mice; settings: 0.1 mmol/kg i.v., Q3D×8, n=4 mice
Procedure, shortened: as §1

HCT116 cells [10] = test: 3D-SIM super-resolution fluorescence imaging of cells; type: cell-based, human; settings: 8 μM, 3 h
Procedure, shortened: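 Cells were exposed for 3 h to 8 μM test compound or free Alexa 488, PBS-washed, fixed 10 min in 4% paraformaldehyde and mounted in DAPI-containing medium. Super-resolution images were acquired with simultaneous 405 nm (DAPI) and 488 nm (Alexa 488) excitation. Experiments were repeated three times.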

LoVo cells = test: 3D-SIM super-resolution fluorescence imaging of cells; type: cell-based, human; settings: 8 μM, 3 h
Procedure, shortened: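 Cells were incubated 3 h with 8 μM Alexa-conjugated test probe or free Alexa 488 dye, then washed three times with PBS. They were fixed in 4% paraformaldehyde for 10 min, washed again and mounted with DAPI-containing medium. 3D-SIM used 405 nm (DAPI) and 488 nm (Alexa 488) excitation. Experiments were repeated three times.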

HCT116 and LoVo tumors = test: 3D-SIM imaging of resected tumors; type: in vivo, NU/J nude mouse; settings: 50 nmol i.v., tumors resected at 2 h post-injection
Procedure, shortened: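 Female NU/J nude mice, 6-8 weeks old, carried s.c. xenografts of 1×10⁶ HCT116 and 1×10⁶ LoVo cells. Each received 50 nmol of test compound or free Alexa 488 i.v.; tumors were resected at 2 h. Tissue was formalin-fixed overnight, cryoprotected overnight in 30% w/v sucrose at 4 °C, OCT-embedded, cut at 10 μm and DAPI-mounted. Imaging used 405/488 nm excitation.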

Sequence of furin (P09958 108-595 limits assumed): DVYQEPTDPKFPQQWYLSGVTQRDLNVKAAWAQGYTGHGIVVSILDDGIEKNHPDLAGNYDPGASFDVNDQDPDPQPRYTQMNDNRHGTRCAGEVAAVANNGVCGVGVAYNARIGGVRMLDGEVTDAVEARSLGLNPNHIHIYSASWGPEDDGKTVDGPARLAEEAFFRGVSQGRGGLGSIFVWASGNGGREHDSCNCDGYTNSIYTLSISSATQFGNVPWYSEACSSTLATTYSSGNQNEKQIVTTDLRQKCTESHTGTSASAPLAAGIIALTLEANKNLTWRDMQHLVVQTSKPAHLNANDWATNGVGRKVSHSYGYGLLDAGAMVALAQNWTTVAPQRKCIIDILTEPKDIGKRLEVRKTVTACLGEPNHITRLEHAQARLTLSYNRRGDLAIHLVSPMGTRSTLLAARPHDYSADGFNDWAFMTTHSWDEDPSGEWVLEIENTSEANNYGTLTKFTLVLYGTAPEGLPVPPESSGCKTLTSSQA

Molecule: Ac-Arg-Val-Arg-Arg-Cys(StBu)-Lys(olsalazine) [CTR2]
nanoparticle formation with GSH and furin (TEM) [1]: no nanoparticles were formed | DNMT inhibition [2]: no significant DNMT inhibition | furin cleavage of the reduced compound (furin): cleaved to cleaved CTR2 without condensation | CEST signal, fold less compared to Olsa-RVRR (HCT116 cells [3]): 5.2 fold | OlsaCEST signal, fold larger compared to free olsalazine (HCT116 cells [3]): 2.3 fold

Molecule: O=C(O)c1cc(/N=N/c2ccc(O)c(C(=O)O)c2)ccc1O [olsalazine]
maximum OlsaCEST intensity in tumors at 0.5 h p.i. (HCT116 tumor [4]): ~ 1.8% | body weight [5]: did not show any significant differences in body weight | DNMT inhibition [2]: no significant DNMT inhibition | CEST peak offset from the water proton signal ([6]; 10 mM in PBS): ~ 9.8 ppm | proton exchange rate (kex) ([6]; 10 mM, pH 7.4, QUESP method): 697 Hz | organ distribution of OlsaCEST signal ex vivo [7]: both tumor sites showed comparable CEST signals | average tumor volume at day 33 compared to PBS control group set at 100% (LoVo tumor): 86% | OlsaCEST signal versus non-incubated cells (HCT116 cells [3]; p>0.05): no significant difference between free olsalazine-incubated cells and non-incubated cells | dose to obtain a toxic effect comparable to Olsa-RVRR at 125 μM (HCT116 cells [8]): 2.5 mM | fold dose increase needed versus Olsa-RVRR for comparable toxic effect (HCT116 cells [8]): 20 fold | average tumor volume at day 33 compared to PBS control group set at 100% (HCT116 tumor [9]): ~ 88%

furin cleavage of the reduced compound (furin): could not be further cleaved
Molecule: RKRCRV [CTR1]
nanoparticle formation with GSH and furin (TEM) [1]: no nanoparticles were formed | DNMT inhibition [2]: no significant DNMT inhibition | CEST signal, fold less compared to Olsa-RVRR (HCT116 cells [3]): 4.4 fold | OlsaCEST signal, fold larger compared to free olsalazine (HCT116 cells [3]): 2.8 fold

Molecule: Ac-Arg-Val-Arg-Arg-Cys(StBu)-Lys(Alexa 488)-2-cyanobenzothiazole [Alexa-RVRR]
intracellular green fluorescence (3D-SIM) (HCT116 cells [10]): clustering of green fluorescent nanoparticles | intracellular green fluorescence (3D-SIM) (LoVo cells): much less | green fluorescent nanoparticles in tumors (3D-SIM) (HCT116 and LoVo tumors): much higher quantity of green fluorescent nanoparticles

Reference: PMC6872935 (Nature materials, 2019)
